# Experimental data as given in PMC3798158 (Journal of medicinal chemistry, 2013).
# “Also recorded” adds a separate entry of the source. Where a name gives a salt, the structure may show the parent alone. Read-outs that look alike come from different tables or passages of the source.
# How the values were obtained:
# [1] = molecular target: T1, rabbit muscle GAPDH (Oryctolagus cuniculus, UniProt P46406); assay: In vitro inhibition of GAPDH; assay type: biochemical; conditions: for GAPDH inhibition (in words): incubation of GAPDH
# [2] = molecular target: T1, rabbit muscle GAPDH; assay: Reversibility of GAPDH inhibition by DTT; assay type: biochemical; conditions: for GAPDH enzyme activity after treatment / GAPDH enzyme activity restored after DTT incubation: 1 μM compound, 60 min; for GAPDH enzyme activity restored after DTT incubation: then DTT
# [3] = molecular target: GAPDH (Oryctolagus cuniculus, UniProt P46406); assay: High resolution LC-MS of structural modifications of GAPDH tryptic peptides; design: species or system rabbit; conditions: for Products, GAPDH tryptic peptide V232–R245 (Cys 244) / Products, GAPDH tryptic peptide I143–K159 (Cys 149, Cys 153): LC-MS after trypsin digest, 10 eq. where printed; for Product at Cys 281 of GAPDH (peptide G269–K306): mass spectrometric data extraction from reaction mixture
# Summary of the method: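 Rabbit muscle GAPDH was incubated with test compound (10 equiv), then trypsin-digested at 20:1 (w/w, monomer:trypsin), 37 °C, 12−16 h, in 50 mM Tris-HCl, and quenched by freezing at −20 °C. Positive-ion Orbitrap, resolution 60000; Cys-peptide modifications were assigned by m/z.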
# [4] = molecular target: AhpC C165S (Salmonella typhimurium, UniProt P0A251, C166S); conditions: LC-MS after Asp-N digest, 10 eq. where printed
# [5] = cited from earlier work; for t1/2 of HNO release: neutral conditions
# [6] = test system: myofilament; conditions: sensitizing myofilament responsiveness to calcium; cited from earlier work
# [7] = test system: STAT3; conditions: similar to AS; cited from earlier work
# [8] = Stopped-flow UV-vis kinetic decomposition; assay type: physicochemical; conditions: compared with AS
# T1 sequence (P46406 whole entry): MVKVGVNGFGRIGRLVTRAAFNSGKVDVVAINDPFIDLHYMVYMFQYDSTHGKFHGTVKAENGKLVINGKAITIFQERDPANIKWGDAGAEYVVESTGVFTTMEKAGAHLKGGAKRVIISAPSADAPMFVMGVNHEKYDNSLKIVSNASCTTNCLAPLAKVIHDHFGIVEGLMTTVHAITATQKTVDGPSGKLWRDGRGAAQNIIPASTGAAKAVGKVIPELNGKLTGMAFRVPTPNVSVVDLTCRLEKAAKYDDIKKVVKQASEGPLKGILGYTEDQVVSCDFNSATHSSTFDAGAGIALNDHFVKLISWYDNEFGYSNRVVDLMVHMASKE
# Chain of GAPDH (P46406 whole entry): as above
compound,measurement,setting,value
"N[C@@H](CCC(=O)N[C@@H](CSN=O)C(=O)NCC(=O)O)C(=O)O [GSNO, S-nitrosoglutathione]",GAPDH inhibition (in words),[1],inhibition of enzyme activity
same,DTT reversibility of GAPDH inhibition (in words),[2],completely DTT reversible
same,"Products, GAPDH tryptic peptide V232–R245 (Cys 244)",[3],Nitrosylated product
same,"Products, C165S AhpC Asp-N peptide D41–G51 (Cys 46)",[4],Nitrosylated Product
"O=Nc1ccccc1 [Nitrosobenzene, nitrosobenzene]",IC50,[1],230 nM
same,"Products, GAPDH tryptic peptide V232–R245 (Cys 244)",[3],Sulfinic acid
same,"Products, C165S AhpC Asp-N peptide D41–G51 (Cys 46)",[4],Sulfinic acid
"CC(=O)OC1(N=O)CCCCC1 [compound 1, 1-Nitrosocyclohexyl acetate]",GAPDH enzyme activity after treatment,[2],5 % of control
same,GAPDH enzyme activity restored after DTT incubation,[2],12 % of control
same,"Products, GAPDH tryptic peptide I143–K159 (Cys 149, Cys 153)",[3],Internal disulfide; RSSR
same,"Products, GAPDH tryptic peptide V232–R245 (Cys 244)",[3],Sulfinic acid
same,Product at Cys 281 of GAPDH (peptide G269–K306),[3],sulfinic acid
same,"Products, C165S AhpC Asp-N peptide D41–G51 (Cys 46)",[4],Sulfinic acid
same,t1/2 of HNO release,[5],13.3 h
same,effect on myocardial contractility,[6],enhances myocardial contractility more potently than AS
"CC(C)(C)C(=O)OC1(N=O)CCCCC1 [compound 2, 1-nitrosocyclohexyl pivalate]","Products, GAPDH tryptic peptide I143–K159 (Cys 149, Cys 153)",[3],Internal disulfide; RSSR
same,"Products, GAPDH tryptic peptide V232–R245 (Cys 244)",[3],Sulfinic acid
same,"Products, C165S AhpC Asp-N peptide D41–G51 (Cys 46)",[4],Sulfinic acid
same,t1/2 of HNO release,[5],37.8 h
same,effect on myocardial contractility,[6],no effect
same,effect on STAT3 activation,[7],blocks STAT3 activation
"O=NC1(OC(=O)C(F)(F)F)CCCCC1 [compound 3, 1-Nitrosocyclohexyl trifluoroacetate]",HNO release rate relative to AS,[8],over 1000 times faster
same,"Products, GAPDH tryptic peptide I143–K159 (Cys 149, Cys 153)",[3],Internal disulfide; RSSR
same,"Products, GAPDH tryptic peptide V232–R245 (Cys 244)",[3],"Sulfinamide,; also recorded: Sulfinic acid"
O=S(=O)(NO)c1ccccc1Br [o-Bromo-Piloty’s Acid],"Products, GAPDH tryptic peptide I143–K159 (Cys 149, Cys 153)",[3],Internal disulfide; RSSR
same,"Products, GAPDH tryptic peptide V232–R245 (Cys 244)",[3],Sulfinamide; also recorded: Sulfinic acid
same,"Products, C165S AhpC Asp-N peptide D41–G51 (Cys 46)",[4],Sulfinamide; also recorded: Sulfinic acid
"Diethylammonium-1- (N,N-diethylamino) diazen-1-ium- 1,2-diolate [DEANO]",GAPDH inhibition (in words),[1],inhibition of enzyme activity
same,"Products, GAPDH tryptic peptide V232–R245 (Cys 244)",[3],Nitrosylated product
Sodium trioxidinitrate [AS],GAPDH enzyme activity after treatment,[2],23 % of control
same,GAPDH enzyme activity restored after DTT incubation,[2],51 % of control
same,"Products, GAPDH tryptic peptide I143–K159 (Cys 149, Cys 153)",[3],Internal disulfide; RSSR
same,"Products, GAPDH tryptic peptide V232–R245 (Cys 244)",[3]; listed as 14N AS,Sulfinamide; also recorded: Sulfinic acid
same,Product at Cys 281 of GAPDH (peptide G269–K306),[3],sulfinamide
same,"Products, C165S AhpC Asp-N peptide D41–G51 (Cys 46)",[4]; listed as 14N AS,Sulfinamide; also recorded: Sulfinic acid
same,rate constant of decomposition to HNO and nitrite,"[5]; pH 7, 37 °C",0.005 s⁻¹
